How the values were obtained:
B16 [1] = assay: Difference in body weight in grams between test and control animals at a dose of 5 mg/kg intraperitoneally; assay type: functional, Mus musculus; conditions: route intraperitoneal
Outline: (§1)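 B16 melanoma system: 10⁶ tumor cells inoculated ip on day 0. Drug given ip once daily for 9 days (Q01Dx09) starting day 1, dose as mg/kg body weight per injection. Read-out is the body-weight difference in grams, treated minus control animals. Early deaths, taken as toxicity, are scored on day 4.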

B16 [2] = assay: Antitumor activity in B16 Melanoma system animals is indicated by survivors on day 4 at a dose of 10 mg/kg intraperitoneally; assay type: functional, Mus musculus; set-up: reference not given here; conditions: route intraperitoneal
Outline: (§2)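 B16 melanoma, 10^6 cells inoculated ip on day 0. Ip treatment started day 1, schedule Q01Dx09 (one dose daily for 9 days). The score is live animals on day 4 over total animals; early deaths are taken as drug toxicity.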

B16 [3] = assay: Antitumor activity in B16 Melanoma system animals is indicated by survivors on day 4 at a dose of 20 mg/kg intraperitoneally; assay type: functional, Mus musculus; set-up: reference not given here; conditions: route intraperitoneal; outline: as §2
B16 [4] = assay: Antitumor activity in B16 Melanoma system animals is indicated by survivors on day 4 at a dose of 40 mg/kg intraperitoneally; assay type: functional, Mus musculus; conditions: route intraperitoneal; outline: as §2
B16 [5] = assay: Difference in body weight in grams between test and control animals at a dose of 20 mg/kg intraperitoneally; assay type: functional, Mus musculus; conditions: route intraperitoneal; outline: as §1
B16 [6] = assay: Difference in body weight in grams between test and control animals at a dose of 40 mg/kg intraperitoneally; assay type: functional, Mus musculus; conditions: route intraperitoneal; outline: as §1
B16 [7] = assay: Percent of median lifetime of test animals divided by the median lifetime of control animals at a dose of 20 mg/kg intraperitoneally; assay type: functional, Mus musculus; conditions: route intraperitoneal
Outline: (§3)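 B16 melanoma inoculated ip (10⁶ cells) on day 0. Daily ip treatment for 9 days (Q01Dx09) begins day 1, dosed per injection in mg/kg. %T/C is the median lifespan of treated animals divided by that of tumored untreated controls, ×100. Cures are animals alive on the last test day. Toxic deaths are assessed on day 4.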

B16 [8] = assay: Percent of median lifetime of test animals divided by the median lifetime of control animals at a dose of 40 mg/kg intraperitoneally; Toxic; assay type: functional, organism-based; set-up: dose 40 mg/kg; conditions: Mus musculus
Outline: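 B16 melanoma, 10^6 cells ip on day 0, ip treatment from day 1, Q01Dx09 (single dose daily for 9 days). %T/C is median lifetime of treated over untreated tumored controls, times 100. Early deaths are assessed on day 4 for toxicity. Cures are animals alive on the last test day.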

B16 [9] = assay: Percent of median lifetime of test animals divided by the median lifetime of control animals at a dose of 5 mg/kg intraperitoneally; assay type: functional, Mus musculus; conditions: route intraperitoneal; outline: as §3
B16 [10] = assay: Difference in body weight in grams between test and control animals at a dose of 10 mg/kg intraperitoneally; assay type: functional, Mus musculus; conditions: route intraperitoneal; outline: as §1
B16 [11] = assay: Percent of median lifetime of test animals divided by the median lifetime of control animals at a dose of 10 mg/kg intraperitoneally; assay type: functional, Mus musculus; conditions: route intraperitoneal; outline: as §3
B16 [12] = assay: Antitumor activity in B16 Melanoma system animals is indicated by survivors on day 4 at a dose of 5 mg/kg intraperitoneally; assay type: functional, Mus musculus; conditions: route intraperitoneal; outline: as §2
B16 [13] = assay: Antitumor activity in B16 Melanoma system animals is indicated by survivors on day 4 at a dose of 2.5 mg/kg intraperitoneally; assay type: functional, Mus musculus; set-up: reference not given here; conditions: route intraperitoneal; outline: as §2
B16 [14] = assay: Difference in body weight in grams between test and control animals at a dose of 2.5 mg/kg intraperitoneally; assay type: functional, Mus musculus; conditions: route intraperitoneal; outline: as §1
B16 [15] = assay: Percent of median lifetime of test animals divided by the median lifetime of control animals at a dose of 40 mg/kg intraperitoneally; assay type: functional, Mus musculus; conditions: route intraperitoneal; outline: as §3
B16 [16] = assay: Percent of median lifetime of test animals divided by the median lifetime of control animals at a dose of 2.5 mg/kg intraperitoneally; assay type: functional, Mus musculus; conditions: route intraperitoneal; outline: as §3
B16 [17] = assay: Antitumor activity in B16 Melanoma system animals is indicated by survivors on day 4 at a dose of 1.25 mg/kg intraperitoneally; assay type: functional, Mus musculus; conditions: route intraperitoneal; outline: as §2
B16 [18] = assay: Difference in body weight in grams between test and control animals at a dose of 1.25 mg/kg intraperitoneally; assay type: functional, Mus musculus; conditions: route intraperitoneal; outline: as §1
B16 [19] = assay: Percent of median lifetime of test animals divided by the median lifetime of control animals at a dose of 1.25 mg/kg intraperitoneally; assay type: functional, Mus musculus; conditions: route intraperitoneal; outline: as §3
B16 [20] = assay: Antitumor activity in B16 Melanoma system animals is indicated by survivors on day 4 intraperitoneally; conditions: Mus musculus, route intraperitoneal

Row | Structure (SMILES) | Weight difference (B16 [1]) | Activity (B16 [2]) | Activity (B16 [3]) | Activity (B16 [4]) | Weight difference (B16 [5]) | Weight difference (B16 [6]) | T/C (B16 [7]) | T/C (B16 [8]) | T/C (B16 [9]) | Weight difference (B16 [10]) | T/C (B16 [11]) | Survivors on day 4 (B16 [12]) | Activity (B16 [13]) | Weight difference (B16 [14]) | T/C (B16 [15]) | T/C (B16 [16]) | Activity (B16 [17]) | Weight difference (B16 [18]) | T/C (B16 [19]) | Activity (B16 [20])
1 | CC(=O)OC1C(=O)[C@@]2(C)[C@H]([C@H](OC(=O)c3ccccc3)[C@]3(O)CC(OC(=O)C(O)C(NC(=O)c4ccccc4)c4ccccc4)C(C)=C1C3(C)C)[C@]1(OC(C)=O)CO[C@@H]1C[C@@H]2O (some centres not stated) | -0.2 g | 10 | 10 | 10 | 0 g | -1.2 g | 96% | Toxic | 175% | 0 g | 139% | 10 | – | – | – | – | – | – | – | –
2 | CC(=O)OC1C(=O)[C@@]2(C)[C@H]([C@H](OC(=O)c3ccccc3)[C@]3(O)CC(OC(=O)C(OC(=O)CCC(=O)O)C(NC(=O)c4ccccc4)c4ccccc4)C(C)=C1C3(C)C)[C@]1(OC(C)=O)CO[C@@H]1C[C@@H]2O (some centres not stated) | 0.4 g | 10 | 10 | 10 | 0 g | 0 g | 154% | – | 154% | 0.4 g | 159% | 10 | 10 | 0 g | 185% | 119% | – | – | – | –
3 | CC(=O)OC1C(=O)[C@]2(C)C(O)C[C@H]3OC[C@@]3(OC(C)=O)[C@H]2[C@H](OC(=O)c2ccccc2)[C@]2(O)CC(OC(=O)[C@@H]3OC(=O)N(C(=O)c4ccccc4)[C@H]3c3ccccc3)C(C)=C1C2(C)C (some centres not stated) | 0 g | 10 | – | – | -0.2 g | – | 98% | – | 95% | -0.1 g | 100% | 10 | 10 | -0.3 g | – | 88% | 10 | -0.2 g | 94% | 10

— ChEMBL document CHEMBL1124441, “Synthesis of congeners and prodrugs. 3. Water-soluble prodrugs of taxol with potent antitumor activity” (1989)
